Results from PMC3426361 (Journal of biomolecular screening, 2010).

Target: TDP-43 (Homo sapiens, UniProt Q13148)
Test: Association and dissociation rates of bt-TAR-32 and bt-TG6 binding to TDP-43
Conditions: slope of kobs vs ligand concentration; arithmetic mean ± SEM, 3 determinations
How it was run: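 GST-tagged TDP-43 (5 ng/mL, 40 pM) on anti-GST beads (10 μg/mL, preincubated) added at staggered times to biotinylated oligonucleotide (0.25–6.0 nM) prebound 30 min RT to streptavidin donor beads (10 μg/mL). Buffer: 25 mM Tris pH 7.4, 0.1% BSA, 0.1% Triton X-100. AlphaScreen signal read together at end, dark, RT. kobs from one-site exponential association fits per concentration.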

TDP-43, sequence (Q13148 whole entry): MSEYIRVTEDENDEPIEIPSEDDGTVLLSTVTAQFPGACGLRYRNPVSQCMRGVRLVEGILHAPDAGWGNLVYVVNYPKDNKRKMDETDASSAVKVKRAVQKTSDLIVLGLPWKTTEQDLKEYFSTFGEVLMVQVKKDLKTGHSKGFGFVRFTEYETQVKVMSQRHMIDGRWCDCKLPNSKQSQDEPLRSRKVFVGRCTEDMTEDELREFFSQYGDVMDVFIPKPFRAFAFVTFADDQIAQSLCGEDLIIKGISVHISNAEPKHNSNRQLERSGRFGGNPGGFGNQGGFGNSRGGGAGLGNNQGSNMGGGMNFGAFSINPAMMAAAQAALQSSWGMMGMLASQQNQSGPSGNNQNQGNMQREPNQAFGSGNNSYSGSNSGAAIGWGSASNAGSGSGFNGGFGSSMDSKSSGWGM

With “5′-CTGCTTTTTGCCTGTACTGGGTCTCTGTGGTT-3′ (DNA CTGCTTTTTGCCTGTACTGGGTCTCTGTGGTT; chemistry not given here) [TAR-32]” the kon was 2.4 ± 0.93 µmol⁻¹ min⁻¹.
